Assay outcomes: PubChem, Johns Hopkins Ion Channel Center
MrgX1 antag = antagonists of human MrgX1 receptor | Q96LB2 | MRGX1-HEK293 calcium flux, Fluo-4, BAM8-22 antagonism; hits give low values | B-score at 10 µM | 1.3% of 310,000 active | AID 588676;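 active = calcium-response B-score plate-corrected more than 3 library SD below zero, starting fluorescence within 5 deviations, no agonist response on first addition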;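 note: peak minus trough fluorescence over baseline after final BAM8-22 challenge near maximal dose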
Target sequence (Q96LB2 whole entry, looked up): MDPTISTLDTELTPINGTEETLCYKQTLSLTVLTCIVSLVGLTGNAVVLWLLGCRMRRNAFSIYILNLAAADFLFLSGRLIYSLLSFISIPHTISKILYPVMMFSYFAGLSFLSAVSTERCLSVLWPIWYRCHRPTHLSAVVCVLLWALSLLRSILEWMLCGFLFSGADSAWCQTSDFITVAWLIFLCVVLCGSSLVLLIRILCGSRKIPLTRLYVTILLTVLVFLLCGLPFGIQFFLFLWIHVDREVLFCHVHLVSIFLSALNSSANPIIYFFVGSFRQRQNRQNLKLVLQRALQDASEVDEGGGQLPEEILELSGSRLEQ
MrgX1 PAM = allosterically activates human MrgX1 receptor signaling; Q96LB2; MrgX1-HEK293, Fluo-4 calcium flux, FDSS; hits give high values; B-score at 10 µM; 0.63% of 310,000 active; AID 588675;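 active = plate-corrected calcium response at least 3 library SD above typical, normal starting fluorescence, not activating the receptor alone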;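 note: compound read alongside a low EC10 to EC30 dose of BAM8-22 agonist; peak minus trough fluorescence over baseline measured at the second addition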
RGS4 inh = inhibitors of human RGS4; P49798; HEK293 M3R/RGS4 inducible, Fluo-4 calcium flux; hits give high values; triggered by carbachol at its EC20; B-score at 10 µM; 0.45% of 310,000 active; AID 463165;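 active = B-score, a plate-corrected calcium signal, over three deviations above library mean, with baseline fluorescence within five deviations of library mean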;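 note: RGS4 expression induced by doxycycline in cells with stable M3 receptor; B-score is computed from the integrated fluorescence ratio over baseline after carbachol; higher B-score means a larger calcium signal and so more RGS4 inhibition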
Target sequence (P49798 whole entry, looked up): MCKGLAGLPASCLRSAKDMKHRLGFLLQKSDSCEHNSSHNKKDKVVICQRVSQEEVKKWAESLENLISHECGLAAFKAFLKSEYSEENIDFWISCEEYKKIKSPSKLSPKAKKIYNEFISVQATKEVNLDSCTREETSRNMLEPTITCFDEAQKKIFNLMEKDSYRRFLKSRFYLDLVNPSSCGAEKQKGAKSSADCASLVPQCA
RGS4 pot = RGS4 potentiation or activation; B-score at 10 µM; 0.92% of 310,000 active; HEK293 M3R/inducible RGS4, carbachol calcium flux Fluo4; hits give low values;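 active = B-score of the integrated calcium signal more than 4 SD below the library mean, with starting fluorescence not abnormally high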;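 note: negative B-score means reduced calcium response which marks RGS4 activation or potentiation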
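System: HEK293 FlpIn-TREx cells, stable M3R, doxycycline-inducible RGS4. Timing: overnight RGS4 induction, 30 min dye load 37 °C, 20 min compound RT. Also added: carbachol, ECmax concentration. Measured by: Fluo4 fluorescence kinetic imaging of calcium. Evaluation: integrated calcium ratio converted to B score.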
MrgX1 agonist = human MrgX1 receptor agonism, primary screen | MrgX1-HEK293 cells, Fluo-4 calcium fluorescence, agonist mode; hits give high values | B-score at 10 µM | 0.44% of 310,000 active | AID 588627;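 active = calcium response B-score plate-corrected fluorescence ratio at least 3 library SD, with starting fluorescence B-score inside 5 SD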
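times = overnight plating, then 30 min 37 °C plus 30 min room-temperature dye loading | assay system = stable human MrgX1 HEK293 cell line | input = fifteen thousand cells per well | signal = kinetic calcium dye fluorescence, Fluo-4 NW | dosing = compound delivered in addition one of three | read-out = B-scored fluorescence response ratio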
Numbers without * were called inactive; i = inactive; / = not tested or not shown. Compounds with a hit are over-represented: about 3.5% of the library has one in this group of screens.

SMILES	MrgX1 antag	MrgX1 PAM	RGS4 inh	RGS4 pot	MrgX1 agonist
O=S(=O)(Nc1ccc2c(c1)OCCO2)c1cccs1	-4.6*	i	i	i	i
c1ccc(-c2oc3ncnc(NCCCn4ccnc4)c3c2-c2ccccc2)cc1	-5.4*	i	i	i	i
COc1ccccc1NS(=O)(=O)c1ccc(O)c(C(=O)OCc2cccc([N+](=O)[O-])c2)c1	-6.5*	i	i	i	i
O=C(CN(C(=O)CCC(=O)Nc1ccccn1)c1cccc(F)c1)NCc1ccco1	i	i	i	i	i
C=CCn1c(SCC(=O)c2cc(C)n(C(C)COC)c2C)nc2sc(C)c(C)c2c1=O (configuration not stated)	i	i	i	-7.5*	i
Nc1nc(-c2ccccc2)c(-c2ccccc2)n1N	i	9.3*	i	i	i
N#CC1=C(N)OC2=C(CC/C2=C\c2ccccc2)C1c1ccccc1 (configuration not stated)	i	i	i	i	140*
Cc1cc(O)c2c(c1)C(=O)c1cc(O)cc(O)c1C2=O	i	i	i	i	i
CCC(Sc1nc2ccccc2s1)C(=O)Nc1cc(C)on1 (configuration not stated)	i	i	i	i	i
c1ccc(Nc2ccc3c4c(cccc24)CC3)cc1	i	i	i	i	i
OC(c1cc(-c2ccc(C(F)(F)F)cc2)nc(C(F)(F)F)c1)C1CCCCN1 (configuration not stated)	-5.4*	i	i	-7.8*	i
Cc1ccc(N=C2C(=O)Nc3ccccc32)cc1	i	i	i	i	42*
CC(C)OCCCNC(=O)c1cccc(NC(=O)c2ccccc2)c1	i	i	i	i	i
O=C(CN1C(=O)S/C(=C\C=C\c2ccccc2)C1=O)Nc1ccccc1C(=O)O	i	i	i	i	i
CCCCCCN1C=CC=C/C1=C/C=C(C#N)C#N	-8.1*	i	i	i	i
O=C(NCCCN1CCOCC1)c1cc(-c2ccc(Cl)s2)nc2ccccc12	-7.4*	i	i	i	i
Cc1nc2nc(SCC(=O)O)nn2c(C)c1Cc1ccccc1Cl	i	i	i	i	i
Cc1cc(O)c(C(C[N+](=O)[O-])c2ccc(Cl)cc2Cl)c(=O)o1 (configuration not stated)	i	i	i	i	i
CS(=O)(=O)C1=NN2C(=N)/C(=C\c3ccc(OC(=O)c4ccco4)cc3)C(=O)N=C2S1	i	12*	i	i	i
CCOC(=O)c1sc(N2C(=O)C(O)=C(C(=O)c3ccco3)C2c2ccco2)nc1C (configuration not stated)	i	i	i	i	i
COc1ccccc1C(=O)NC(=O)COC(=O)C1CC2CCCC(C1)C2=O (configuration not stated)	i	i	i	i	i
CN(C)/C=C1\SC(=S)N(c2ccc(Br)cc2)C1=O	-4.9*	i	i	i	i
CCN(CC)CCOC(=O)C1(c2ccccc2)CCOCC1	i	i	i	-7*	i
Clc1cccc(Cl)c1/C=C/c1nc2ccccc2[nH]1	i	7.7*	i	i	i
Clc1ccc2c(NCc3ccccc3)ccnc2c1	i	i	i	i	32*
SMILES	MrgX1 antag	MrgX1 PAM	RGS4 inh	RGS4 pot	MrgX1 agonist
CCOC(=O)C1CCN(C(=O)COc2ccc3c(c2)OCO3)CC1	i	i	i	i	i
Cc1nn(Cc2ccc(C(=O)NN)o2)c(C)c1Cl	i	i	i	i	i
Cc1c(CCOC(=O)CC23CC4CC(CC(C4)C2)C3)sc[n+]1CC(=O)c1ccc(Br)cc1	i	i	i	-7.5*	i
O=C(/C=C/c1ccc(OC(F)F)cc1)Nc1cccc(S(=O)(=O)NC2=NCCCCC2)c1	-8.2*	i	i	i	i
OCc1ccccc1SSc1ccccc1CO	i	i	i	i	41*
COc1ccc([C@@H]2CC(=O)c3c(O)cc(O)cc3O2)cc1O	i	i	/	/	i
COc1cc(/C=C(/C#N)C(=O)NC(C)c2ccccc2)cc(OC)c1O (configuration not stated)	i	i	i	i	59*
Cc1nn(-c2ccccc2)c2c1C(c1ccc([N+](=O)[O-])cc1)C(C#N)=C(N)O2 (configuration not stated)	i	i	i	i	i
COc1ccc(/C=C2\C(=O)ON=C2c2cccc([N+](=O)[O-])c2)cc1	i	i	6.8*	i	i
COc1ccccc1OCCCN1C(=O)C(=O)c2cccc(C)c21	i	i	i	i	28*
CCCOc1ccc(N2C(=O)CC(N3CCC(c4nncn4CC)CC3)C2=O)cc1 (configuration not stated)	i	i	i	i	i
Cc1cc(C)c2c(=O)n(CC(=O)NCCCN3CCN(c4ccccc4F)CC3)sc2n1	i	i	i	-9.6*	i
O=C(COc1cccc(Cl)c1)NNC(=S)Nc1ccccc1	i	8.7*	i	i	i
CC[N+]1=C(C)C(C)(C)c2cc(C)ccc21	-4.8*	i	i	i	i
Cc1ccc(SCC(=O)Nc2nnc(C(C)(C)C)s2)cc1	i	i	i	i	i
CC(=O)c1ccc(NC(=S)NC(NC(=O)c2ccco2)C(Cl)(Cl)Cl)cc1 (configuration not stated)	i	7.6*	i	i	i
O=C(CCn1c(=O)oc2ccc(Cl)cc21)NCCCN1CCOCC1	i	i	i	i	i
Cc1cccc(OCC(O)Cn2c(N3CCCCC3)nc3c2c(=O)n(C)c(=O)n3C)c1 (configuration not stated)	i	7.2*	i	i	i
CCCOc1ccc(C2C(C(=O)c3ccco3)=C(O)C(=O)N2CCCn2ccnc2)cc1 (configuration not stated)	-7.5*	i	i	i	i
CCN1CCN(c2ccc(N3CCN(C(=O)c4ccc(Br)o4)CC3)nn2)CC1	i	i	i	i	i
COc1ccc(Nc2nc(-c3ccccc3)c(C(=O)Nc3cccnc3)s2)cc1	i	i	i	i	i
O=C(Nc1ccc(O)cc1)c1cccc(Oc2ccc([N+](=O)[O-])cc2)c1	-5.9*	i	i	i	i
Cc1occc1-c1nnc(SCC(=O)N2CCOCC2)n1CCc1ccccc1	i	i	i	-7.3*	i
CCOC(=O)c1c(S(=O)(=O)NCC(=O)N2CCN(c3ccccc3)CC2)c(C)n(C)c1C	i	i	i	i	i
Cc1cc(C)c(S(=O)(=O)c2ccc(Cl)cc2C)c(Cl)n1	i	i	i	i	i
O=C(NCCC1=CCCCC1)C1CCN(S(=O)(=O)c2cccc3nsnc23)CC1	i	i	i	i	i
